Test results: ChEMBL document CHEMBL3102848, “Carbamazepine derivatives with P2X4 receptor-blocking activity” (Bioorg Med Chem, 2014)
pIC50: −log10 of the molar value. The source made the active and inactive calls. No cut-off for these calls is given here.

Experiments:
[1] = Selectivity ratio of IC50 for mouse P2X4 receptor to IC50 for human P2X4 receptor
P2X purinoceptor 1 = target: T1, P2X purinoceptor 1 (Homo sapiens, UniProt P51575); test: Antagonist activity at human P2X1 receptor expressed in human 1321N1 cells assessed as inhibition of ATP-induced cytosolic calcium influx preincubated for 30 mins followed by ATP addition by Fluo-4 AM dye-based fluorescence assay; assay type: cell-based
T1 sequence (P51575 whole entry): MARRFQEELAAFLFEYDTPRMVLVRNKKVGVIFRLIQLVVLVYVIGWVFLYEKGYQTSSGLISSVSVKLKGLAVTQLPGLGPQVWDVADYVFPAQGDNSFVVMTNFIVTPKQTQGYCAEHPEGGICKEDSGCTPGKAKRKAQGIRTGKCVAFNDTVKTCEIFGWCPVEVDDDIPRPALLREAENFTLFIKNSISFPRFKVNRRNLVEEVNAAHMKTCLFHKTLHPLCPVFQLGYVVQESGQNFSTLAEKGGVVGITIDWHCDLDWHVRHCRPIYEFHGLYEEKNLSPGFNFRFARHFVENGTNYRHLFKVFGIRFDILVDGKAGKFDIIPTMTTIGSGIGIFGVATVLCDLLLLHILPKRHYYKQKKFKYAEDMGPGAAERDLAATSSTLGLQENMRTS

P2X purinoceptor 4 = target: T2, P2X purinoceptor 4 (Mus musculus, UniProt Q9JJX6); test: Antagonist activity at mouse P2X4 receptor assessed as inhibition of ATP-induced cytosolic calcium influx preincubated for 30 mins followed by ATP addition by Fluo-4 AM dye-based fluorescence assay
T2 sequence (Q9JJX6 whole entry): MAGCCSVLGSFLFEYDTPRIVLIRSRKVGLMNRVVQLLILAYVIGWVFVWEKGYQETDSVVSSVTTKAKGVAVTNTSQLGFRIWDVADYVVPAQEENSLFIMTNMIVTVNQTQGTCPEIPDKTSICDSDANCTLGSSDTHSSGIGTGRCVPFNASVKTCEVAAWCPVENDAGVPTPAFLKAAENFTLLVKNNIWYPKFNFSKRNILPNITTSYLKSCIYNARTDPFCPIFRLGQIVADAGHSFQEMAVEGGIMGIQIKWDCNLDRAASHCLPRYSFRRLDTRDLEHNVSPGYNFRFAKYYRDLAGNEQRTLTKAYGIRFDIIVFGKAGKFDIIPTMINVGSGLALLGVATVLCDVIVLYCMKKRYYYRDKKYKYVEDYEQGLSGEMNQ

[2] = target: T3, P2X purinoceptor 7 (Homo sapiens) (UniProt Q99572); test: Antagonist activity at human P2X7 receptor expressed in human 1321N1 cells assessed as inhibition of ATP-induced cytosolic calcium influx at 100 uM preincubated for 30 mins followed by ATP addition by Fluo-4 AM dye-based fluorescence assay; assay type: cell-based
T3 sequence (whole entry): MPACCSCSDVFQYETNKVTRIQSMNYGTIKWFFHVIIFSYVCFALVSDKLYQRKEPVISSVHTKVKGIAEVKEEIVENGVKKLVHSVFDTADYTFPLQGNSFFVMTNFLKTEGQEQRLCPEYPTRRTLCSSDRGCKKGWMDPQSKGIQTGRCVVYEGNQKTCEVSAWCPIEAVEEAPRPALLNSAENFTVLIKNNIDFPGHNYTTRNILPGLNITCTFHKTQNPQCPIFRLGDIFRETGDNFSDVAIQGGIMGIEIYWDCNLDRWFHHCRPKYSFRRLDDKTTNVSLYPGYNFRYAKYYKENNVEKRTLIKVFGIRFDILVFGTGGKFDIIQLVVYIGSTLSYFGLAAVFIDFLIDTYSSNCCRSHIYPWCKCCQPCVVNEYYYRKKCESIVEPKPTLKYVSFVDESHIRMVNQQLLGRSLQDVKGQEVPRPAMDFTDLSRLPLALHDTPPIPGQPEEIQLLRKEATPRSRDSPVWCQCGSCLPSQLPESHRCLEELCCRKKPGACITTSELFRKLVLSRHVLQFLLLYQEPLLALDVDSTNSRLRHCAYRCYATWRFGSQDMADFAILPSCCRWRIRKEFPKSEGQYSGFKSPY

[3] = target: T4, P2X purinoceptor 4 (Homo sapiens) (UniProt Q99571); test: Antagonist activity at human P2X4 receptor expressed in human 1321N1 cells assessed as inhibition of ATP-induced cytosolic calcium influx at 100 uM preincubated for 30 mins followed by ATP addition by Fluo-4 AM dye-based fluorescence assay; assay type: cell-based
T4 sequence (whole entry): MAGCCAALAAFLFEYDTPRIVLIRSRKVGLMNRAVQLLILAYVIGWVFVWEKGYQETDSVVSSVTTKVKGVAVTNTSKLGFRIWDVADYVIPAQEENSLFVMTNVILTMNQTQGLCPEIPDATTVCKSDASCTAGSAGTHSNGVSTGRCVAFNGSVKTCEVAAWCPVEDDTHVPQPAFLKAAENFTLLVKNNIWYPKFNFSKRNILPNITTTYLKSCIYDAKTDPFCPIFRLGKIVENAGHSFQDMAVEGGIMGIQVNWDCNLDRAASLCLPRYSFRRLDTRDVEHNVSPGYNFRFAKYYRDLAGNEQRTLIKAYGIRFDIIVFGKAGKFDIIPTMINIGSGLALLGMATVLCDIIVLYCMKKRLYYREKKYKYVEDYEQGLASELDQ
Summary of the method: (§1)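 Human P2X4 stably transfected into 1321N1 astrocytoma cells. Inhibition of ATP-induced calcium influx measured as in earlier work. Compounds were first screened at a single high concentration, chosen according to their solubility.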

[4] = target: T5, P2X purinoceptor 4 (Mus musculus) (UniProt Q9JJX6); test: Antagonist activity at mouse P2X4 receptor assessed as inhibition of ATP-induced cytosolic calcium influx at 100 uM preincubated for 30 mins followed by ATP addition by Fluo-4 AM dye-based fluorescence assay
T5 sequence (whole entry): T2 sequence (Q9JJX6 whole entry)

[5] = target: T4, P2X purinoceptor 4 (Homo sapiens); test: Antagonist activity at human P2X4 receptor expressed in human 1321N1 cells assessed as inhibition of ATP-induced cytosolic calcium influx at 10 uM preincubated for 30 mins followed by ATP addition by Fluo-4 AM dye-based fluorescence assay; assay type: cell-based; summary of the method: as §1
[6] = target: T4, P2X purinoceptor 4 (Homo sapiens); test: Negative allosteric modulation of human P2X4 receptor expressed in human 1321N1 cells assessed as reduction in ATP-induced cytosolic calcium influx at 3 to 30 uM; assay type: cell-based
Summary of the method: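 1321N1 astrocytoma cells stably expressing human P2X4. Full ATP concentration–response curves (10^-8 to 10^-3 M) for intracellular calcium, recorded without inhibitor and with three fixed modulator levels (3, 10, 30). ATP EC50 and maximal effect (Emax, %) were derived for each condition.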

SMILES	Ratio IC50 [1]	pIC50 (P2X purinoceptor 1)	pIC50 (P2X purinoceptor 4)	inhibition [2]	inhibition [3]	inhibition [4]	inhibition [5]	Activity [6]
O=C(N1CCCC1)N1c2ccccc2C=Cc2ccccc21	3	4.16	3.91	33%	98%			
O=C(N1CCCCC1)N1c2ccccc2C=Cc2ccccc21	3	4.68	3.99	-10%	72%			
O=C(NC1CCCCC1)N1c2ccccc2C=Cc2ccccc21	3	4.16	4.01		100%			

Now from value to compound:

Ratio IC50 [1]	pIC50 (P2X purinoceptor 1)	pIC50 (P2X purinoceptor 4)	inhibition [2]	inhibition [3]	inhibition [4]	inhibition [5]	Activity [6]	SMILES
	4.60	< 4.00		95%	27%			CCN(CC)C(=O)N1c2ccccc2C=Cc2ccccc21
3	5.27	4.83				71%	Active	CC(C)N(C(=O)N1c2ccccc2C=Cc2ccccc21)C(C)C
3	5.34	< 4.00			38%	49%		CCCN(CCC)C(=O)N1c2ccccc2C=Cc2ccccc21
